Assay [1] has as its target Poly [ADP-ribose] polymerase 2 (Homo sapiens, UniProt Q9UGN5). Description: Inhibition of PARP2 (unknown origin).
In assay [2] the target is T1, Protein mono-ADP-ribosyltransferase PARP3 (Homo sapiens, UniProt Q9Y6F1).
T1 sequence (Q9Y6F1 whole entry): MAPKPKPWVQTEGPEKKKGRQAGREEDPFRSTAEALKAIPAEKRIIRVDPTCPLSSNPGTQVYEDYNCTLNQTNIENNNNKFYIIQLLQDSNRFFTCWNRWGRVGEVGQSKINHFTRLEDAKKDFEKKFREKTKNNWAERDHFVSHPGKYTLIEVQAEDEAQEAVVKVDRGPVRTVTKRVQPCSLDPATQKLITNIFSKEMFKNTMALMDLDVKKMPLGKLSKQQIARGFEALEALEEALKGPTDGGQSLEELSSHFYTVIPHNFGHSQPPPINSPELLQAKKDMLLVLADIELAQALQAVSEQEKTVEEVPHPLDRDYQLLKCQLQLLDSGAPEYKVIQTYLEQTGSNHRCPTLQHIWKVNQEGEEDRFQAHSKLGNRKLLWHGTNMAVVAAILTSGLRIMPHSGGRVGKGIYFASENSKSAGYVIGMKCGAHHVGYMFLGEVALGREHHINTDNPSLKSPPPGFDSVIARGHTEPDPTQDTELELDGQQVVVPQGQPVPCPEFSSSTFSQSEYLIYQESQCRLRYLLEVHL
Description: Inhibition of PARP3 (unknown origin).

Assay [3] deals with Poly [ADP-ribose] polymerase 1 (Homo sapiens, UniProt P09874). Description: Inhibition of PARP1 (unknown origin).
Poly [ADP-ribose] polymerase 1, sequence (P09874 whole entry): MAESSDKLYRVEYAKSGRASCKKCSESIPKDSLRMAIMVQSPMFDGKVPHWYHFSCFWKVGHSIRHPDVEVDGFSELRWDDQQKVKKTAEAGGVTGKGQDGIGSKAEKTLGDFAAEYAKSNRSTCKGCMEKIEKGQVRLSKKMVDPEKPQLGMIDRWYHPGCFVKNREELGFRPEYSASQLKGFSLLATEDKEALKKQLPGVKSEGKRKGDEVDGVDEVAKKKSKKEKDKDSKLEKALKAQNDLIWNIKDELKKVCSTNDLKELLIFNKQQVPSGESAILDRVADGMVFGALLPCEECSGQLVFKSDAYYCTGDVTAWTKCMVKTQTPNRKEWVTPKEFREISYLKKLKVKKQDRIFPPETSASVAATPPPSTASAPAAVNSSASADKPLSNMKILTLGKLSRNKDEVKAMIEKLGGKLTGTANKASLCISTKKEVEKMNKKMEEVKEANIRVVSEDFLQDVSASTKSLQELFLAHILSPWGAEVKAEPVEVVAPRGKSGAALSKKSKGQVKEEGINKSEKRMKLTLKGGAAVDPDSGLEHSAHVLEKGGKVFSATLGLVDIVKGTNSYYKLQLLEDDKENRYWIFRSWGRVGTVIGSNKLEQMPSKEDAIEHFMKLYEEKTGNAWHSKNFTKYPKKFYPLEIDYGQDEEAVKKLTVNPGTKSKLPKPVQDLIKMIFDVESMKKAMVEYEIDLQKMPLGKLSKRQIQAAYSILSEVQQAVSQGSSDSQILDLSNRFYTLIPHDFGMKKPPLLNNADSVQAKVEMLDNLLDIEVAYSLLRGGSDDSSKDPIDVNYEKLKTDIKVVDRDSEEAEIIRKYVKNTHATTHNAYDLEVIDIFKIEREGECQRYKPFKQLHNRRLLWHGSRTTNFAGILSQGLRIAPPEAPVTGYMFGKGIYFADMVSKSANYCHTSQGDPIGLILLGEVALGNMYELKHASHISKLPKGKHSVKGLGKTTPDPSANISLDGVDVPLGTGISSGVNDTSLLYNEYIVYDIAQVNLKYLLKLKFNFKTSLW
Assay [4] deals with Protein mono-ADP-ribosyltransferase PARP6 (Homo sapiens, UniProt Q2NL67). Description: Inhibition of PARP6 (unknown origin).
Protein mono-ADP-ribosyltransferase PARP6, sequence (Q2NL67 whole entry): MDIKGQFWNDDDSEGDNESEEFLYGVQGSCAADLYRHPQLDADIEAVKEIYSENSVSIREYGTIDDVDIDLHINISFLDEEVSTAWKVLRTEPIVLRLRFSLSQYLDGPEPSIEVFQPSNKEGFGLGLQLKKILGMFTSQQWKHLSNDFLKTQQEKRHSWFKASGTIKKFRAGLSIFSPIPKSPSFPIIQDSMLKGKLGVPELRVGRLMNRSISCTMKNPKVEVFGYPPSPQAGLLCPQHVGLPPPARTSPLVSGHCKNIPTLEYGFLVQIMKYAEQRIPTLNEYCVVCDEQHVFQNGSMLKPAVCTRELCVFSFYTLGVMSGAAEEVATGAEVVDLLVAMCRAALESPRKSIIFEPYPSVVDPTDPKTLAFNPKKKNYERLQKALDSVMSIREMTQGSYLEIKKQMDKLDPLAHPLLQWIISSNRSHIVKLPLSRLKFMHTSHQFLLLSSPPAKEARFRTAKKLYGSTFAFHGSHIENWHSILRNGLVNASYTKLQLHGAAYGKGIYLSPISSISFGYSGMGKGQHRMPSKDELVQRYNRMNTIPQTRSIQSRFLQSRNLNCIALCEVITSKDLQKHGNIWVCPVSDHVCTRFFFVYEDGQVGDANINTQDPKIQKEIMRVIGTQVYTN
Assay [5] has as its target T2, Protein mono-ADP-ribosyltransferase PARP11 (Homo sapiens) (UniProt Q9NR21).
T2 sequence (whole entry): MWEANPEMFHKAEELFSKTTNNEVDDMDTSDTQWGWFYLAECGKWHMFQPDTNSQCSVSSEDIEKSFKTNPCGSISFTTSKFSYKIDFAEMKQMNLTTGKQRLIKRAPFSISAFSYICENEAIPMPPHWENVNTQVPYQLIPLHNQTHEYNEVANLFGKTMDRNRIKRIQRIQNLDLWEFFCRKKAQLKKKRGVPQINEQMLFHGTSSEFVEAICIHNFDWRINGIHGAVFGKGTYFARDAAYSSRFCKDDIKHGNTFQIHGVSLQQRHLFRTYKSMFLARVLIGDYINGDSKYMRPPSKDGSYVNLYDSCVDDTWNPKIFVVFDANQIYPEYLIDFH
Description: Inhibition of PARP11 (unknown origin) at 10 uM relative to control.

Assay [6] deals with T3, Poly [ADP-ribose] polymerase tankyrase-2 (Homo sapiens, UniProt Q9H2K2).
T3 sequence (Q9H2K2 whole entry): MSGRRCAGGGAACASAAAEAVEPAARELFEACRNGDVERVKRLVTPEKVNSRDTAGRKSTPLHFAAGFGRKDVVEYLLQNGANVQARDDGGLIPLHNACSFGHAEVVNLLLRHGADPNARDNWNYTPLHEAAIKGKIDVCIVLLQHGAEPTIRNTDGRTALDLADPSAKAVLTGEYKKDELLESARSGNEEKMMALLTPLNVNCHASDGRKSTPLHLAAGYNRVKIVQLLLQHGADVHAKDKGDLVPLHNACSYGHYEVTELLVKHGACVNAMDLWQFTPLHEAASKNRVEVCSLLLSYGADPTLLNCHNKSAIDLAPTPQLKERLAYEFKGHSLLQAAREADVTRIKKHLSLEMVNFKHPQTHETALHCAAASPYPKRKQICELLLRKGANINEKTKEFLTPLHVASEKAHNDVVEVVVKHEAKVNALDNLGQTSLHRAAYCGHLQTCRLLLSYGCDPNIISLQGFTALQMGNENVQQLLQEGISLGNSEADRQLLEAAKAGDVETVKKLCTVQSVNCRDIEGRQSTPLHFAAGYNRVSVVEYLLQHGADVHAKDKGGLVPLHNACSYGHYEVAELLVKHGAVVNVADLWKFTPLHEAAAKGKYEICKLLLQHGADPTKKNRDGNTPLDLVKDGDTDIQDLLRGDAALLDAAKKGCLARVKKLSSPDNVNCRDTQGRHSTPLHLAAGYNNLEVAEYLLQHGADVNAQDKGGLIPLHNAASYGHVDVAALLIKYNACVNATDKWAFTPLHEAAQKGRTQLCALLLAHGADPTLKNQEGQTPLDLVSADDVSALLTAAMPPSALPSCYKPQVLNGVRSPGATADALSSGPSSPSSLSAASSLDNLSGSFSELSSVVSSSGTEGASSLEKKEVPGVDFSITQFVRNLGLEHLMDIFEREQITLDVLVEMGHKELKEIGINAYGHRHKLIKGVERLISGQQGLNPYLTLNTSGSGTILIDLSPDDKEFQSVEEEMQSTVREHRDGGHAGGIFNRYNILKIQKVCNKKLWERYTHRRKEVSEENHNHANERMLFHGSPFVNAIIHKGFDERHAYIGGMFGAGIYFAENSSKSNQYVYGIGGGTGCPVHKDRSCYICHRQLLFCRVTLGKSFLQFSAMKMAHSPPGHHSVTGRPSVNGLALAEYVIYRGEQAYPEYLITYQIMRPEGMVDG
Description: Inhibition of auto-PARsylation of GST-tagged TNKS2 PARP domain (947 to 1162) (unknown origin) expressed in Escherichia coli BL21(DE3) after 2 hrs by LC/MS analysis.

The species named for assay [7] is Homo sapiens. Description: Selectivity ratio of IC50 for PARP1 (unknown origin) to IC50 for TNKS2 PARP domain (947 to 1162) (unknown origin).
Assay [8] is filed under the species Homo sapiens. Description: Selectivity ratio of IC50 for PARP6 (unknown origin) to IC50 for TNKS2 PARP domain (947 to 1162) (unknown origin).
The species entered for assay [9] is Homo sapiens. Description: Selectivity ratio of IC50 for TNKS1 (unknown origin) to IC50 for TNKS2 PARP domain (947 to 1162) (unknown origin).
Assay [10] is filed under the species Homo sapiens. Description: Selectivity ratio of IC50 for PARP3 (unknown origin) to IC50 for TNKS2 PARP domain (947 to 1162) (unknown origin).
Assay [11] deals with T4, Poly [ADP-ribose] polymerase tankyrase-2 (Homo sapiens) (UniProt Q9H2K2).
T4 sequence (whole entry): T3 sequence (Q9H2K2 whole entry)
Description: Binding affinity to TNKS2 PARP domain (947 to 1162) (unknown origin) expressed in Escherichia coli BL21(DE3) assessed as thermal stabilization at 125 uM by differential scanning flourimetric analysis. Summed up: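 DSF dose−response. TNKS2 at 0.2 mg/mL with SYPRO Orange (5×). Compounds were serially diluted in 100% DMSO at 50× the assay concentration. Chymotrypsin (1/100 TNKS2 mass equivalents) was added to the protein–dye mix just before the run. Scanned 25−80 °C at about 2 °C/min, ex 490/em 575 nm, and Tm shift was taken against the DMSO control.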

Bounds are passed on as bounds.

Poly [ADP-ribose] polymerase 2, sequence (Q9UGN5 whole entry): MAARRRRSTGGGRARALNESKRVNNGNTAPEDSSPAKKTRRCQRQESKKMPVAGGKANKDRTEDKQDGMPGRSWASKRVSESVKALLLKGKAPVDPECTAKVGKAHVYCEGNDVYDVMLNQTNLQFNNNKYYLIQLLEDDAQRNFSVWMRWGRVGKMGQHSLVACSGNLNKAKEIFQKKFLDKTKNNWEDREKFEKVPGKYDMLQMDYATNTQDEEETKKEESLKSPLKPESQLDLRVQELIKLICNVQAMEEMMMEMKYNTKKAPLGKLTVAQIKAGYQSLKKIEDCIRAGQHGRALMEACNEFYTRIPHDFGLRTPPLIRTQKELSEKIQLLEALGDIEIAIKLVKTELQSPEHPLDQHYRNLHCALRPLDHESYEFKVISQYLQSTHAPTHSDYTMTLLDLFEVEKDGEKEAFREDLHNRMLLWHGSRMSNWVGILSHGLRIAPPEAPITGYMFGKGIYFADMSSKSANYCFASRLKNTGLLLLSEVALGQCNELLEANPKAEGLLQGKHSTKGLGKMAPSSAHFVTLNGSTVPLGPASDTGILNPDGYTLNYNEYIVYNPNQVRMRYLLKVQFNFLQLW

Take `Cc1cc(=O)[nH]c2cc(-c3ccccc3F)ccc12`: the concentration for half-maximal inhibition (IC50) (commonly the point on the concentration scale where inhibition reaches its midpoint) is more than 10 µM in [1]; more than 10 µM in [2]; more than 10 µM in assay [3]; more than 10 µM in assay [4]; 0.052 µM in assay [6]. Further, in assay [5], the inhibition (usually the relative decrease from the control value, in per cent) was found to be 23%. Moreover, the Ratio IC50 in assay [7] is more than 100; in assay [8], more than 100; in assay [9], 16.5; in [10], more than 100. In addition, the ΔTm (in general, the change in melting temperature against a reference sample) in [11] is 5.1 °C.

The values above are taken from ChEMBL document CHEMBL2380224, “Fragment-based ligand design of novel potent inhibitors of tankyrases” (J Med Chem, 2013).
